The text below walks through data of ChEMBL document CHEMBL4138275, “Taccalonolide Microtubule Stabilizers Generated Using Semisynthesis Define the Effects of Mono Acyloxy Moieties at C-7 or C-15 and Disubstitutions at C-7 and C-25” (J Nat Prod, 2018).

For the assay, the system named is HeLa. The assay is described as follows: Antiproliferative activity against human HeLa cells after 48 hrs by sulforhodamine B assay. The class given is functional, cell-based. The method in brief: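 HeLa cells (STR-validated) grown in BME with 10% FBS and gentamycin, seeded 2500/well, left to adhere overnight, then exposed to compounds for 48 h. Cell density read by sulforhodamine B staining. IC50 is the concentration giving 50% inhibition of cell density versus vehicle, fitted by nonlinear regression. Mean of 3 or 4 experiments, each in triplicate, ±SD.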
For orientation: The SRB assay estimates cell density from bound dye.

As usually defined, the IC50 is the midpoint of a concentration-inhibition curve. A high value points to a need for much substance. Regarding `CC(=O)O[C@H]1[C@H]2[C@H]([C@@H]3[C@@H](O)[C@@H]4[C@H]([C@H](C)C=C5OC(=O)[C@@](C)(OC(=O)C6CC6)[C@@]54C)[C@@]3(C)[C@H]1OC(C)=O)[C@@H](OC(=O)C1CC1)C(=O)[C@H]1C[C@@H]3O[C@@H]3[C@H](OC(C)=O)[C@]21C`, the IC50 was above 20 µM. In the case of `CC(=O)O[C@H]1[C@H]2[C@H]([C@@H]3[C@@H](O)[C@@H]4[C@H]([C@H](C)C=C5OC(=O)[C@@](C)(O)[C@@]54C)[C@@]3(C)[C@H]1OC(C)=O)[C@@H](OC(=O)c1ccc3c(c1)C(=O)c1ccccc1C3=O)C(=O)[C@H]1C[C@@H]3O[C@@H]3[C@H](OC(C)=O)[C@]21C`, the half-inhibitory concentration (IC50) was 3.4 µM. In turn, `CC(=O)O[C@H]1[C@H]2[C@H]([C@@H]3[C@@H](O)[C@@H]4[C@H]([C@H](C)[C@H]5O[C@]56OC(=O)[C@@](C)(O)[C@]46C)[C@@]3(C)[C@H]1OC(C)=O)[C@@H](OC(=O)c1ccc3c(c1)C(=O)c1ccccc1C3=O)C(=O)[C@H]1C[C@@H]3O[C@@H]3[C@H](OC(C)=O)[C@]21C` yielded an IC50 of 0.022 µM.

In turn, `CC(=O)O[C@H]1[C@H]2[C@H]([C@@H]3[C@@H](OC(=O)C(C)C)[C@@H]4[C@H]([C@H](C)C=C5OC(=O)[C@@](C)(O)[C@@]54C)[C@@]3(C)[C@H]1OC(C)=O)[C@@H](O)C(=O)[C@H]1C[C@@H]3O[C@@H]3[C@H](OC(C)=O)[C@]21C` showed an IC50 above 20 µM.

`CC(=O)O[C@@H]1[C@H]2[C@H]3[C@H]([C@H](OC(C)=O)[C@H](OC(C)=O)[C@]2(C)[C@@H]2[C@@H]1[C@]1(C)C(=C[C@H]2C)OC(=O)[C@@]1(C)O)[C@]1(C)[C@H](C[C@@H]2O[C@@H]2[C@@H]1OC(C)=O)C(=O)[C@@H]3O` [TACCALONOLIDE A]: it took 5.4 µM to reach half-maximal inhibition (IC50). On to `CC(=O)O[C@H]1[C@H]2[C@H]([C@@H]3[C@@H](O)[C@@H]4[C@H]([C@H](C)C=C5OC(=O)[C@@](C)(OC(=O)CC(C)C)[C@@]54C)[C@@]3(C)[C@H]1OC(C)=O)[C@@H](OC(=O)CC(C)C)C(=O)[C@H]1C[C@@H]3O[C@@H]3[C@H](OC(C)=O)[C@]21C`, for which the IC50 is above 20 µM.

Compound `CC(=O)O[C@H]1[C@H]2[C@H]([C@@H]3[C@@H](OC(=O)CC(C)C)[C@@H]4[C@H]([C@H](C)C=C5OC(=O)[C@@](C)(O)[C@@]54C)[C@@]3(C)[C@H]1OC(C)=O)[C@@H](O)C(=O)[C@H]1C[C@@H]3O[C@@H]3[C@H](OC(C)=O)[C@]21C` returned an IC50 of 1.5 µM.

In turn, `CC(=O)O[C@H]1[C@H]2[C@H]([C@@H]3[C@@H](O)[C@@H]4[C@H]([C@H](C)C=C5OC(=O)[C@@](C)(OC(=O)c6ccc7c(c6)C(=O)c6ccccc6C7=O)[C@@]54C)[C@@]3(C)[C@H]1OC(C)=O)[C@@H](OC(=O)c1ccc3c(c1)C(=O)c1ccccc1C3=O)C(=O)[C@H]1C[C@@H]3O[C@@H]3[C@H](OC(C)=O)[C@]21C` showed an IC50 above 20 µM. Compound `CC(=O)O[C@H]1[C@H]2[C@H]([C@@H]3[C@@H](O)[C@@H]4[C@H]([C@H](C)[C@H]5O[C@]56OC(=O)[C@@](C)(OC(=O)c5ccc7c(c5)C(=O)c5ccccc5C7=O)[C@]46C)[C@@]3(C)[C@H]1OC(C)=O)[C@@H](OC(=O)c1ccc3c(c1)C(=O)c1ccccc1C3=O)C(=O)[C@H]1C[C@@H]3O[C@@H]3[C@H](OC(C)=O)[C@]21C` yielded an IC50 of 3 µM. Consider `CC(=O)O[C@H]1[C@H]2[C@H]([C@@H]3[C@@H](OC(=O)C(C)(C)C)[C@@H]4[C@H]([C@H](C)C=C5OC(=O)[C@@](C)(O)[C@@]54C)[C@@]3(C)[C@H]1OC(C)=O)[C@@H](O)C(=O)[C@H]1C[C@@H]3O[C@@H]3[C@H](OC(C)=O)[C@]21C`, for which half-maximal inhibition (IC50) required 2.4 µM. For `CC(=O)O[C@H]1[C@H]2[C@H]([C@@H]3[C@@H](OC(=O)C4CC4)[C@@H]4[C@H]([C@H](C)C=C5OC(=O)[C@@](C)(O)[C@@]54C)[C@@]3(C)[C@H]1OC(C)=O)[C@@H](O)C(=O)[C@H]1C[C@@H]3O[C@@H]3[C@H](OC(C)=O)[C@]21C`, the IC50 was above 20 µM. For `CC(=O)O[C@H]1[C@H]2[C@H]([C@@H]3[C@@H](OC(=O)c4ccc5c(c4)C(=O)c4ccccc4C5=O)[C@@H]4[C@H]([C@H](C)C=C5OC(=O)[C@@](C)(O)[C@@]54C)[C@@]3(C)[C@H]1OC(C)=O)[C@@H](O)C(=O)[C@H]1C[C@@H]3O[C@@H]3[C@H](OC(C)=O)[C@]21C`, the IC50 worked out at 7.1 µM.

For `CC(=O)O[C@H]1[C@H]2[C@H]([C@@H]3[C@@H](OC(=O)c4ccc5c(c4)C(=O)c4ccccc4C5=O)[C@@H]4[C@H]([C@H](C)[C@H]5O[C@]56OC(=O)[C@@](C)(O)[C@]46C)[C@@]3(C)[C@H]1OC(C)=O)[C@@H](O)C(=O)[C@H]1C[C@@H]3O[C@@H]3[C@H](OC(C)=O)[C@]21C`, the IC50 is 0.038 µM. `CC(=O)O[C@H]1[C@H]2[C@H]([C@@H]3[C@@H](O)[C@@H]4[C@H]([C@H](C)C=C5OC(=O)[C@@](C)(O)[C@@]54C)[C@@]3(C)[C@H]1OC(C)=O)[C@@H](OC(=O)C(C)(C)C)C(=O)[C@H]1C[C@@H]3O[C@@H]3[C@H](OC(C)=O)[C@]21C` yielded an IC50 of 10 µM. `CC(=O)O[C@H]1[C@H]2[C@H]([C@@H]3[C@@H](O)[C@@H]4[C@H]([C@H](C)C=C5OC(=O)[C@@](C)(O)[C@@]54C)[C@@]3(C)[C@H]1OC(C)=O)[C@@H](OC(=O)CC(C)C)C(=O)[C@H]1C[C@@H]3O[C@@H]3[C@H](OC(C)=O)[C@]21C`: the IC50 was above 20 µM. In turn, `CC(=O)O[C@H]1[C@H]2[C@H]([C@@H]3[C@@H](O)[C@@H]4[C@H]([C@H](C)C=C5OC(=O)[C@@](C)(O)[C@@]54C)[C@@]3(C)[C@H]1OC(C)=O)[C@@H](OC(=O)C(C)C)C(=O)[C@H]1C[C@@H]3O[C@@H]3[C@H](OC(C)=O)[C@]21C` showed an IC50 of 4.7 µM.

Consider `CC(=O)O[C@H]1[C@H]2[C@H]([C@@H]3[C@@H](O)[C@@H]4[C@H]([C@H](C)C=C5OC(=O)[C@@](C)(OC(=O)C(C)C)[C@@]54C)[C@@]3(C)[C@H]1OC(C)=O)[C@@H](OC(=O)C(C)C)C(=O)[C@H]1C[C@@H]3O[C@@H]3[C@H](OC(C)=O)[C@]21C`, for which the IC50 is above 20 µM. Compound `CC(=O)O[C@H]1[C@H]2[C@H]([C@@H]3[C@@H](OC=O)[C@@H]4[C@H]([C@H](C)C=C5OC(=O)[C@@](C)(O)[C@@]54C)[C@@]3(C)[C@H]1OC(C)=O)[C@@H](O)C(=O)[C@H]1C[C@@H]3O[C@@H]3[C@H](OC(C)=O)[C@]21C` gave an IC50 above 20 µM.
